One compound from ChEMBL document CHEMBL4706489, “Hydrogen sulfide releasing oridonin derivatives induce apoptosis through extrinsic and intrinsic pathways” (Eur J Med Chem, 2020) can be followed below.

The nature of series [1]: Selectivity ratio of IC50 for cytotoxicity against human PBMC cells to IC50 for antiproliferative activity against human HepG2 cells. Type of series: toxicity, cell-based. Conditions: read-out: Ratio IC50.
For series [2], the system named is HepG2. Put plainly: Induction of cell cycle arrest in human HepG2 cells assessed as accumulation at S phase at 0.5 uM after 48 hrs by propidium iodide staining based flow cytometric analysis (reference value: 33.22 to 33.58%). Type of series: functional. For orientation: In flow cytometry, cells or beads pass a laser one at a time.
The subject of series [3] is HepG2. The experiment in a line: Induction of cell cycle arrest in human HepG2 cells assessed as accumulation at G1 phase at 1 uM after 48 hrs by propidium iodide staining based flow cytometric analysis (reference value: 49.46 to 50.3%). Type of series: functional. The method, boiled down:
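HepG2 cells were treated with 0, 0.50, 1.0 or 2.0 test agent for 48 h. Cells were washed in cold PBS and fixed in 70% ethanol at −20 °C overnight. DNA-content distribution was measured by flow cytometry. Mean ± SD, three independent experiments.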

The subject of series [4] is HepG2. The experiment in a line: Induction of cell cycle arrest in human HepG2 cells assessed as accumulation at S phase at 1 uM after 48 hrs by propidium iodide staining based flow cytometric analysis (reference value: 33.22 to 33.58%). Type of series: functional.
Series [5] concerns HepG2. Put plainly: Induction of cell cycle arrest in human HepG2 cells assessed as accumulation at S phase at 2 uM after 48 hrs by propidium iodide staining based flow cytometric analysis (reference value: 33.22 to 33.58%). Type of series: functional.
For series [6], the system named is K562. The experiment in a line: Induction of apoptosis in human K562 cells assessed as viable cells at 0.5 uM after 48 hrs by annexin V FITC and propidium iodide staining based flow cytometric analysis (reference value: 96.76%). The conditions noted are these: read-out: Activity. Type of series: functional.
For series [7], the system named is K562. The experiment in a line: Induction of apoptosis in human K562 cells assessed as late apoptotic cells at 1 uM after 48 hrs by annexin V FITC and propidium iodide staining based flow cytometric analysis (reference value: 0.42%). Type of series: functional.
Series [8] relates to K562. The experiment in a line: Induction of apoptosis in human K562 cells assessed as viable cells at 2 uM after 48 hrs by annexin V FITC and propidium iodide staining based flow cytometric analysis (reference value: 96.76%). Type of series: functional. Conditions: read-out: Activity.
In series [9] the test system is HepG2. The experiment in a line: Induction of apoptosis in human HepG2 cells assessed as necrotic cells at 0.5 uM after 48 hrs by annexin V FITC and propidium iodide staining based flow cytometric analysis (reference value: 0.89%). Type of series: functional.
The test system of series [10] is K562. Put plainly: Induction of apoptosis in human K562 cells assessed as decrease in C-IAP2 protein expression at 1 uM after 24 hrs by chemiluminescence based apoptosis array method. Type of series: functional, cell-based. The method, boiled down: (§1)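 K562 cells were treated with 1 test agent for 24 h. Diluted total-cell lysates were applied to a human apoptosis antibody array covering 35 apoptosis-related proteins for 24 h. Unbound protein was washed off, and arrays were probed with a biotinylated detection antibody for 1 h. Relative expression was read from chemiluminescent signal by digital imaging.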

The test system of series [11] is K562. Put plainly: Induction of apoptosis in human K562 cells assessed as decrease in livin protein expression at 1 uM after 24 hrs by chemiluminescence based apoptosis array method. Type of series: functional, cell-based. Summed up: as §1
The test system of another series is MCF7. The experiment in a line: Antiproliferative activity against human MCF7 cells assessed as reduction in cell viability after 72 hrs by MTT assay. The conditions noted are these: MCF7, 72 h. A general note: Formazan colour is commonly taken as a measure of viable cells.

Active and inactive are the calls of the source. The calls are words filed in the database; no cut-off is given here.

A word on the IC50: it is the midpoint of a concentration-inhibition curve.

`C=C1C(=O)[C@]23[C@H](OC(=O)CCC(=O)OCCCCCCOc4ccc(-c5cc(=S)ss5)cc4)[C@H]1CC[C@H]2[C@@]12CO[C@@]3(O)[C@@H](O)[C@@H]1C(C)(C)CC[C@@H]2OC(C)=O`: in [1], the selectivity ratio is 20. For the same compound, the Activity is on record as 31.41% in the series on HepG2 [2]; 61.39% in the series with HepG2 [3]; 27.19% in the series with HepG2 [4]; 28.3% in the series on HepG2 [5]; 8.38% in the series with K562 [7]; 2.7% in the series with HepG2 [9]. Moreover, the viability at 0.5 µM with K562 [6] stood at 87%. Further, in the series on K562 [8], the viability at 2 µM is 47.4%. Besides, the result with K562 [10] and with K562 [11] was Active. For the same compound, the IC50 in the series on MCF7 worked out at 16.1 µM.
